# HSF1 activator: HSF-1 activators, primary screen, NIH3T3-HGL cells, MG132 stress, luminescence, single point. NIH3T3-HGL HSF-1 luciferase reporter, 8 h; 100% = twice DMSO control signal. activation, % at 9 µM. AID 504408, 2011. actives 1.7% (n = 300,000);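 active = mean replicate activation of at least 50% with a set share of replicates each reaching 50%; inconclusive = only one of those two conditions met; inactive = mean below 50% and too few replicates reaching it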;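 note: 0% = median of the neutral control wells and 100% = twice that signal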
# T cruzi inh: inhibitors of intracellular T. cruzi growth, primary screen, luminescence, NIH3T3 host cells. T. cruzi beta-gal in NIH3T3, 90 h. inhibition, % (test concentration not listed). actives 1.4% (n = 300,000);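 active = mean inhibition across valid replicates above about 55%, limit read from the data; inconclusive = mean below that limit but half or more replicates reach it; inactive = mean below it, under half of replicates reach it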;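 note: signal also drops with host cell toxicity which is not excluded here; 0% = plate median of DMSO wells and 100% = zero luminescence signal; higher percent means less beta-gal luminescence so fewer parasites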
#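 assay system = mouse NIH/3T3 fibroblasts infected with β-gal-expressing T. cruzi Tulahuen C4 | input = 5,000 NIH/3T3 host cells per well | buffer or medium = DMEM plus 2% FBS | timing = 3 h host attachment, then at least 90 h co-culture | measured by = GalScreen luminescence, 60 min | evaluation = luminescence reflecting intracellular parasite burden, expressed as percent inhibition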
# Lmaj promast: Leishmania major promastigote growth inhibition, primary screen | Leishmania major promastigotes, resazurin fluorescence viability | inhibition, % at 10 µM | actives 9% (n = 200,000); in the data active = inhibition above about 50%;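 note: promastigotes grown with compound for 44 hours at 28 °C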
# HSF1 inh: HSF1 inhibitors in luciferase reporter cells, primary screen, cell-based, NIH3T3, luminescence; NIH3T3-HGL HSE-luciferase, MG132-induced, luminescence 8 h; active compounds read low; activity change, negative = inhibition, % at 7.5 µM (by protocol); actives 0.77% (n = 300,000); AID 2098, 2009;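 active = more than half of replicate wells show activity change below -50%, luminescence cut by over half; inconclusive = some wells, but at most half, below -50%; inactive = no replicate well below -50%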;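 note: luciferase reports HSF-1 transcriptional activity via heat shock element; 0% = median of DMSO wells and -100% = zero luminescence signal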
# Hsp70 act: Hsp70 transcriptional activators, primary screen, cell-based, HeLa, Hsp70 promoter luciferase, luminescence, 10 µM; HeLa Hsp70 promoter luciferase reporter; scaled: vehicle 0, proteasome-inhibitor control 100%; activation, % at 10 µM; actives 0.04% (n = 200,000); AID 1203, 2008;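 active = activation above the mean across all tested compounds plus 3 SD, cutoff set per campaign, cut at about 5.5% in these data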;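 note: 100% = MG132 at 30 µM as the positive control and 0% = DMSO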
# The depositor's hits bear a star; ? = inconclusive; . = not tested or not shown; ! = not active in a repeat. Only a selection was taken, and hits are over-represented in it overall.
SMILES,HSF1 activator,T cruzi inh,Lmaj promast,HSF1 inh,Hsp70 act
COc1ccc(NC(=O)CN(C)S(=O)(=O)c2ccc3c(c2)CCC(=O)N3)c(OC)c1,-89.8,0.4,0.4,-86.3*,-0.3
O=C(CCC(=O)N1CCCC1)Nc1ccc(Cl)c(Cl)c1,5.8,-3.3,.,4.3,.
CCOc1ccc(-n2cc(-c3ccccc3)c3c(N4CCOCC4)ncnc32)cc1,-40.0,-0.7,21.1,-36.7,-0.1
O=C(c1ccc(F)cc1)N1CCN(C2CCC(c3ccccc3)CC2)CC1 (centres undefined),7.5,49.2,91.8*,-6.8,-0.4
Cc1cc(NC2CCCCC2)nc2ccccc12,25.3,30.8,83.9*,8.2,-0.1
Cc1ncc(CN2CCN(Cc3ccc(F)cc3)C(CCO)C2)s1 (centres undefined),-0.9,-5.3,-3.3,-1.2,-0.4
C/[N+]([O-])=C\C1C(=O)CC(C)(C)CC1=O,-62.7,-14.7,-3.4,-54.5*,-0.2
CCOc1ccc(C2SCC(=O)N2c2c(C)n(C)n(-c3ccccc3)c2=O)cc1 (centres undefined),10.2,13.9,-3.2,6.6,-0.5
c1ccc2c(N3CCOCC3)nc(-c3ccncc3)nc2c1,-25.2,14.0,91.8*,-13.8,-0.1
NC(=NCCCCCCN=C(N)/N=C(\N)Nc1ccc(Cl)cc1)/N=C(\N)Nc1ccc(Cl)cc1,10.8,55.8*!,.,1.6,.
Cc1ccccc1NC(=O)c1ccccc1NC(=O)CCC(=O)O,-4.9,-6.0,-8.1,-4.6,-0.2
N#CC1=C(N)C2=CCCC[C@H]2[C@H](c2ccccc2)C1(C#N)C#N,-32.2,-8.2,31.4,-7.5,0.7
c1ccc(CNc2nc(-c3ccccn3)nc3ccccc23)cc1,-7.4,19.2,.,-2.6,.
CCS(=O)(=O)NCC(c1cccnc1)N1CCN(c2ccccc2)CC1 (centres undefined),8.5,41.3,38.0,-4.9,-0.1
O=C1CCCC/C1=C/Nc1cccc(C(F)(F)F)c1,-4.6,3.5,7.4,-1.5,0.0
CC1=C/C(=N\OS(=O)(=O)c2ccccc2)C(C)=CC1=O,.,.,100.5*,.,0.3
O=C(Cn1c(=O)c2cccn2c2ccccc21)Nc1cc(F)ccc1F,-67.0,19.1,.,-56.7*,.
O=C(O)Cn1c(=O)c2c3c(sc2n(Cc2ccc(Cl)cc2Cl)c1=O)CCCC3,-55.1,-8.2,.,-45.5,.
CC(=O)Nc1ccc(SCC(=O)c2cc(C)n(-c3ccccc3F)c2C)cc1,-71.1,11.8,80.8*,-67.7*,-0.4
O=C(c1ccc(COc2ccc(Cl)cc2)cc1)N1CCCCC1,53.8*,25.6,-0.7,28.7,-0.1
COc1ccc(Cl)cc1NC(=O)c1ccccc1C,0.8,3.9,-1.1,2.6,0.0
CCNC(=O)/C(C#N)=C/c1c(N2CCN(C)CC2)nc2c(C)cccn2c1=O,25.6,0.8,.,-5.1,.
CCn1c(S(=O)(=O)O)nc2ccccc21,-76.8,-1.0,.,-69.0*,.
COCc1cc(C)nc(SCC(=O)Nc2ccc3c(c2)n(C)c(=O)n3C)c1C#N,6.0,0.2,.,-1.0,.
CCN1CCSc2ccc(C(=O)NCc3cccc(Br)c3)cc21,121.4*,30.3,.,78.2,.
SMILES,HSF1 activator,T cruzi inh,Lmaj promast,HSF1 inh,Hsp70 act
CCOC(=O)c1ccc(NC(=O)c2cc(OC)c(OC)c(OC)c2Br)cc1,1.4,-8.2,73.7*,6.6,0.0
CCOC(=O)c1ccc(S(=O)(=O)N2CCN(C(=O)CSc3nc4ccccc4o3)CC2)cc1,25.4,-3.5,-4.1,20.0,-0.2
CCCCN(C)CCC(=O)Nc1ccc(C)cc1,-10.9,10.8,90.0*,-8.6,-0.2
Cc1cc(C)cc(NC(=O)CSc2ccc(-c3cccs3)nn2)c1,3.7,8.3,72.0*,4.6,-0.5
COc1ccc2[nH]c(-c3ccc(C)cc3)cc(=O)c2c1,20.2,-15.0,1.8,2.4,-0.3
C(=C1/CCCC2=C1Nc1ncnn1C2c1ccccc1)/c1ccccc1 (centres undefined),90.1*,73.9*,100.5*,53.1,0.1
CC(C)(C)C(=O)CNCC(=O)C(C)(C)C,-12.7,-11.0,0.7,-0.9,0.1

# From PubChem
